Activity calls are given as the source filed them. The rule behind the calls is not given here.
Legend:
CDK7/Cyclin H/MNAT1 [1] = target: T1, CDK7/Cyclin H/MNAT1 (Homo sapiens, UniProt P50613); test: Inhibition of CDK7/CycH/MNAT1 (unknown origin) assessed as change in TR-FRET ratio using Cdk7/9tide as substrate and ATP by in vitro Adapta Eu kinase assay; type: protein-complex assay
Outline: (§1)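 Adapta Eu kinase assay run at ThermoFisher on CDK7/Cyclin H/MNAT1 with ATP at Km.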

[2] = target: T2, von Hippel-Lindau disease tumor suppressor/Cyclin-dependent kinase 7 (Homo sapiens) (UniProt P50613+P40337); test: PROTAC activity at CDK7/VHL in human Jurkat cells assessed as degradation of CDK7 at 0.1 uM measured after 16 hrs incubation by immunoblot analysis relative to control; type: cell-based
Outline: (§2)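 Jurkat cells given VHL-recruiting compounds at 0.1 or 1 μM for 16 h. RIPA lysis, BCA normalization, 4–20% SDS-PAGE, nitrocellulose transfer. CDK7 (1:1000) and β-actin probed overnight at 4 °C, IRDye secondaries, Odyssey detection. Quantified against control, mean ± SEM from three independent biological replicates.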

[3] = target: T2, von Hippel-Lindau disease tumor suppressor/Cyclin-dependent kinase 7 (Homo sapiens); test: PROTAC activity at CDK7/VHL in human Jurkat cells assessed as degradation of CDK7 at 1 uM measured after 16 hrs incubation by immunoblot analysis relative to control; type: cell-based; outline: as §2
CDK7/Cyclin H/MNAT1 [4] = target: T1, CDK7/Cyclin H/MNAT1; test: Inhibition of recombinant GST-tagged CDK7/CycH/MAT1 (unknown origin) extracted from baculo-virus infected Sf9 insect cells assessed as inhibition constant using ATP containing 32P measured after 15 mins by Beckman liquid scintillation counter analysis; type: cell-free
[5] = target: T3, Protein cereblon/Cyclin-dependent kinase 7 (Homo sapiens) (UniProt P50613+Q96SW2); test: PROTAC activity at CDK7/CRBN in human Jurkat cells assessed as degradation of CDK7 at 1 uM measured after 16 hrs incubation by immunoblot analysis; type: cell-based
Outline: (§3)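 Jurkat cells exposed to CRBN-recruiting bivalent compounds at 0.1 or 1 μM for 16 h. Lysed in RIPA with protease/phosphatase inhibitors, BCA-normalized, run on 4–20% SDS-PAGE and blotted to nitrocellulose. Probed with anti-CDK7 (1:1000) and β-actin (1:5000) overnight at 4 °C, IRDye secondaries, near-infrared imaging.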

[6] = target: T3, Protein cereblon/Cyclin-dependent kinase 7 (Homo sapiens); test: PROTAC activity at CDK7/CRBN in human Jurkat cells assessed as degradation of CDK7 at 0.1 uM measured after 16 hrs incubation by immunoblot analysis; type: cell-based; outline: as §3
MOLT-4 = test: Antiproliferative activity against human MOLT-4 cells assessed as cell viability measured after 72 hrs by CellTiter-Glo assay; type: functional, cell-based; settings: MOLT-4, 72 h
Outline: (§4)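 Cells grown in RPMI 1640 with 10% heat-inactivated FBS and penicillin/streptomycin at 37 °C, 5% CO2, mycoplasma-negative. Seeded at 10^4/ml. Compounds dispensed digitally from 10 mM or 1 mM DMSO stocks, DMSO equalized, triplicate wells. After 72 h, CellTiter-Glo added for 10–15 min at room temperature and luminescence read.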

Jurkat = test: Antiproliferative activity against human Jurkat cells assessed as cell viability measured after 72 hrs by CellTiter-Glo assay; type: functional, cell-based; outline: as §4
OVCAR-3 = test: Antiproliferative activity against human OVCAR-3 cells assessed as cell viability measured after 72 hrs by CellTiter-Glo assay; type: functional, cell-based; settings: OVCAR-3, 72 h; outline: as §4
CDK7/Cyclin H/MNAT1 [7] = target: T1, CDK7/Cyclin H/MNAT1; test: Inhibition of CDK7/CycH/MAT1 (unknown origin); set-up: species or system Sf9; outline: as §1
SU-DHL-5 = test: Antiproliferative activity against human SU-DHL-5 cells assessed as cell viability measured after 72 hrs by CellTiter-Glo assay; type: functional, cell-based; settings: SU-DHL-5, 72 h; outline: as §4
A549 = test: Antiproliferative activity against human A549 cells assessed as cell viability measured after 72 hrs by CellTiter-Glo assay; type: functional, cell-based; settings: A549, 72 h; outline: as §4

T1 sequence (P51946 whole entry): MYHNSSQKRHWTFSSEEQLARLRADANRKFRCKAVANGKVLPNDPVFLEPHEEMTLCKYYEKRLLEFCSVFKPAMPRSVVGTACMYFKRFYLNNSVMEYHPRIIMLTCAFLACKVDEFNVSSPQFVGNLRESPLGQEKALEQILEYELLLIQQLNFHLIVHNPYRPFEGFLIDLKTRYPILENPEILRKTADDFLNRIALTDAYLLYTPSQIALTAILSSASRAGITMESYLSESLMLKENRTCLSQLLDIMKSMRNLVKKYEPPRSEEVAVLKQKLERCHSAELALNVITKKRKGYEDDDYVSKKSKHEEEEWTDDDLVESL
T1 sequence (P50613 whole entry): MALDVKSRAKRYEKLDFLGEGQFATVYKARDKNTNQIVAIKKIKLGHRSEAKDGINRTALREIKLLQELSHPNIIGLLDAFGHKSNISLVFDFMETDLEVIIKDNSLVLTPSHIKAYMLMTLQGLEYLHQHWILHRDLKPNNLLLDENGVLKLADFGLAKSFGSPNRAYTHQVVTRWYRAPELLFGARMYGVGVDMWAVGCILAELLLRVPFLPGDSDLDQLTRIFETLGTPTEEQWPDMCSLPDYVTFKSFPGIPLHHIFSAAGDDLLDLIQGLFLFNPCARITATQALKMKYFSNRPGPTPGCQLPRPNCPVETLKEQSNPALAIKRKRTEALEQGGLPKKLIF
T1 sequence (P51948 whole entry, further chain): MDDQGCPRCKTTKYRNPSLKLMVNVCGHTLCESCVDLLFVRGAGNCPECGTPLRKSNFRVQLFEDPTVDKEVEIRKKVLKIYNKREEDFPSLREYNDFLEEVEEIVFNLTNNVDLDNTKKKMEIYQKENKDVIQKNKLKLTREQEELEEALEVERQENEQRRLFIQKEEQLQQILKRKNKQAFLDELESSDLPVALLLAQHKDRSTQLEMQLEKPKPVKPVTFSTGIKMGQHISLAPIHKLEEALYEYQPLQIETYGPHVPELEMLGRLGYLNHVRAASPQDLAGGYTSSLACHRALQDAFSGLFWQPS
T2 sequence (P40337 whole entry, looked up): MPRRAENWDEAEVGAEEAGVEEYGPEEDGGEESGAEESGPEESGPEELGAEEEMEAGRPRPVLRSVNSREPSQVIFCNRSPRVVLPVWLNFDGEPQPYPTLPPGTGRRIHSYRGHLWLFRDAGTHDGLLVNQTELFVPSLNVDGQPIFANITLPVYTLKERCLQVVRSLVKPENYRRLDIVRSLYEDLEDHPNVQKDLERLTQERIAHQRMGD
T2 sequence (P50613 whole entry, looked up): as the sequence (P50613 whole entry) above
T3 sequence (P50613 whole entry, looked up): as the sequence (P50613 whole entry) above
T3 sequence (Q96SW2 whole entry, looked up): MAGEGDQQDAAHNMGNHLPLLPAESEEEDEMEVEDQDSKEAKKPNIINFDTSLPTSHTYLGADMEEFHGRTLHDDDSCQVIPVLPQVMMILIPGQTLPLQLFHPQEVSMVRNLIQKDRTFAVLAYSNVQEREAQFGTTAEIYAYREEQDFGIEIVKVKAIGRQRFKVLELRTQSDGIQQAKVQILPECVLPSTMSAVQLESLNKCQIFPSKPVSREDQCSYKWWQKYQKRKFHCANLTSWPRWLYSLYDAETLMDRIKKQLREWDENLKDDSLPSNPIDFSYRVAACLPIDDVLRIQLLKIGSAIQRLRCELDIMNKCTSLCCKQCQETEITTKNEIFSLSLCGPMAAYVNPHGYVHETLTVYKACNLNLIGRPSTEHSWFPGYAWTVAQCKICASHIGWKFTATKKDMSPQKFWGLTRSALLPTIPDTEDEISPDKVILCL

## Cc1ncsc1-c1ccc([C@H](C)NC(=O)[C@@H]2C[C@@H](O)CN2C(=O)[C@@H](NC(=O)CCNC(=O)c2ccc(C(=O)Nc3n[nH]c4c3CN(C(=O)N[C@H](CN(C)C)c3ccccc3)C4(C)C)cc2)C(C)(C)C)cc1
CDK7/Cyclin H/MNAT1 [1]
  IC50: 0.0087 µM
[2]
  Activity: Active
[3]
  Activity: Active

## C=CC(=O)Nc1ccc(C(=O)Nc2n[nH]c3c2CN(C(=O)N[C@@H](CN(C)C)c2ccccc2)C3(C)C)cc1
CDK7/Cyclin H/MNAT1 [4]
  Ki: 0.0022 µM

## Cc1ncsc1-c1ccc([C@H](C)NC(=O)[C@@H]2C[C@@H](O)CN2C(=O)[C@@H](NC(=O)CCCCCc2ccc(C(=O)Nc3n[nH]c4c3CN(C(=O)N[C@H](CN(C)C)c3ccccc3)C4(C)C)cc2)C(C)(C)C)cc1
[2]
  Activity: Active
[3]
  Activity: Active

## CN(C)C[C@@H](NC(=O)N1Cc2c(NC(=O)c3ccc(C(=O)NCCNc4cccc5c4C(=O)N(C4CCC(=O)NC4=O)C5=O)cc3)n[nH]c2C1(C)C)c1ccccc1 (some centres not stated)
CDK7/Cyclin H/MNAT1 [1]
  IC50: 0.0067 µM
[5]
  Activity: inactive
[6]
  Activity: inactive

## CN(C)C[C@@H](NC(=O)N1Cc2c(NC(=O)c3ccc(C(=O)NCCCCCCCCOc4cccc5c4C(=O)N(C4CCC(=O)NC4=O)C5=O)cc3)n[nH]c2C1(C)C)c1ccccc1 (some centres not stated)
CDK7/Cyclin H/MNAT1 [1]
  IC50: 0.0344 µM
[5]
  Activity: inactive
[6]
  Activity: inactive

## CN(C)C[C@@H](NC(=O)N1Cc2c(NC(=O)c3ccc(C(=O)NCCOCCNc4cccc5c4C(=O)N(C4CCC(=O)NC4=O)C5=O)cc3)n[nH]c2C1(C)C)c1ccccc1 (some centres not stated)
CDK7/Cyclin H/MNAT1 [1]
  IC50: 0.0113 µM
[5]
  Activity: inactive
[6]
  Activity: inactive

## CC(=O)N[C@H](C(=O)N1C[C@H](O)C[C@H]1C(=O)N[C@@H](C)c1ccc(-c2scnc2C(=O)NCCCCCNC(=O)c2ccc(C(=O)Nc3n[nH]c4c3CN(C(=O)N[C@H](CN(C)C)c3ccccc3)C4(C)C)cc2)cc1)C(C)(C)C
CDK7/Cyclin H/MNAT1 [1]
  IC50: 0.0086 µM
[2]
  Activity: Active
[3]
  Activity: Active

## CN(C)C[C@@H](NC(=O)N1Cc2c(NC(=O)c3ccc(C(=O)NCCOCCOCCOCCNc4cccc5c4C(=O)N(C4CCC(=O)NC4=O)C5=O)cc3)n[nH]c2C1(C)C)c1ccccc1 (some centres not stated)
CDK7/Cyclin H/MNAT1 [1]
  IC50: 0.0177 µM
[5]
  Activity: inactive
[6]
  Activity: inactive

## Cc1ncsc1-c1ccc(CNC(=O)C2[C@@H](O)CCN2C(=O)C(NC(=O)C2(F)CC2)C(C)(C)C)c(OCCOCCOCCNC(=O)c2ccc(C(=O)Nc3n[nH]c4c3CN(C(=O)N[C@H](CN(C)C)c3ccccc3)C4(C)C)cc2)c1 (some centres not stated)
CDK7/Cyclin H/MNAT1 [1]
  IC50: 0.0134 µM
[2]
  Activity: Active
[3]
  Activity: Active

## CCC(=O)Nc1ccc(C(=O)Nc2n[nH]c3c2CN(C(=O)N[C@@H](CN(C)C)c2ccccc2)C3(C)C)cc1
MOLT-4
  IC50: 0.598 µM
Jurkat
  IC50: 1.19 µM
OVCAR-3
  IC50: 0.896 µM
CDK7/Cyclin H/MNAT1 [7]
  IC50: 0.0068 µM
SU-DHL-5
  IC50: 0.176 µM
A549
  IC50: 1.63 µM

## CN(C)C[C@@H](NC(=O)N1Cc2c(NC(=O)c3ccc(C(=O)NCCCCCOc4cccc5c4C(=O)N(C4CCC(=O)NC4=O)C5=O)cc3)n[nH]c2C1(C)C)c1ccccc1 (some centres not stated)
CDK7/Cyclin H/MNAT1 [1]
  IC50: 0.0092 µM
[5]
  Activity: inactive
[6]
  Activity: inactive

## Cc1ncsc1-c1ccc([C@H](C)NC(=O)[C@@H]2C[C@@H](O)CN2C(=O)[C@@H](NC(=O)CCOCCNC(=O)c2ccc(C(=O)Nc3n[nH]c4c3CN(C(=O)N[C@H](CN(C)C)c3ccccc3)C4(C)C)cc2)C(C)(C)C)cc1
CDK7/Cyclin H/MNAT1 [1]
  IC50: 0.0111 µM
[2]
  Activity: Active
[3]
  Activity: Active

## Cc1ncsc1-c1ccc([C@H](C)NC(=O)[C@@H]2C[C@@H](O)CN2C(=O)[C@@H](NC(=O)CCCCCNC(=O)c2ccc(C(=O)Nc3n[nH]c4c3CN(C(=O)N[C@H](CN(C)C)c3ccccc3)C4(C)C)cc2)C(C)(C)C)cc1
CDK7/Cyclin H/MNAT1 [1]
  IC50: 0.0081 µM
[2]
  Activity: Active
[3]
  Activity: Active

## Cc1ncsc1-c1ccc([C@H](C)NC(=O)[C@@H]2C[C@@H](O)CN2C(=O)[C@@H](NC(=O)CCCNC(=O)c2ccc(C(=O)Nc3n[nH]c4c3CN(C(=O)N[C@H](CN(C)C)c3ccccc3)C4(C)C)cc2)C(C)(C)C)cc1
CDK7/Cyclin H/MNAT1 [1]
  IC50: 0.0056 µM
[2]
  Activity: Active
[3]
  Activity: Active

## Cc1ncsc1-c1ccc([C@H](C)NC(=O)[C@@H]2C[C@@H](O)CN2C(=O)[C@@H](NC(=O)CCCCOc2ccc(C(=O)Nc3n[nH]c4c3CN(C(=O)N[C@H](CN(C)C)c3ccccc3)C4(C)C)cc2)C(C)(C)C)cc1
CDK7/Cyclin H/MNAT1 [1]
  IC50: 0.0126 µM
[2]
  Activity: Active
[3]
  Activity: Active

## CN(C)C[C@@H](NC(=O)N1Cc2c(NC(=O)c3ccc(C(=O)NCCCCC#Cc4cccc5c4C(=O)N(C4CCC(=O)NC4=O)C5=O)cc3)n[nH]c2C1(C)C)c1ccccc1 (some centres not stated)
CDK7/Cyclin H/MNAT1 [1]
  IC50: 0.0133 µM
[5]
  Activity: inactive
[6]
  Activity: inactive

## Cc1ncsc1-c1ccc([C@H](C)NC(=O)[C@@H]2C[C@@H](O)CN2C(=O)[C@@H](NC(=O)CCOCCOCCNC(=O)c2ccc(C(=O)Nc3n[nH]c4c3CN(C(=O)N[C@H](CN(C)C)c3ccccc3)C4)cc2)C(C)(C)C)cc1
CDK7/Cyclin H/MNAT1 [1]
  IC50: 0.0076 µM
[2]
  Activity: Active
[3]
  Activity: Active

## CN(C)C[C@@H](NC(=O)N1Cc2c(NC(=O)c3ccc(C(=O)NCCCCCCNc4cccc5c4C(=O)N(C4CCC(=O)NC4=O)C5=O)cc3)n[nH]c2C1(C)C)c1ccccc1 (some centres not stated)
CDK7/Cyclin H/MNAT1 [1]
  IC50: 0.0094 µM
[5]
  Activity: inactive
[6]
  Activity: inactive

## CN(C)C[C@@H](NC(=O)N1Cc2c(NC(=O)c3ccc(C(=O)NCCOCCOCCNc4cccc5c4C(=O)N(C4CCC(=O)NC4=O)C5=O)cc3)n[nH]c2C1(C)C)c1ccccc1 (some centres not stated)
CDK7/Cyclin H/MNAT1 [1]
  IC50: 0.0064 µM
[5]
  Activity: inactive
[6]
  Activity: inactive

Reference: ChEMBL document CHEMBL5608193, “Discovery of bivalent small molecule degraders of cyclin-dependent kinase 7 (CDK7)” (Eur J Med Chem, 2024)
